Assay results: ChEMBL document CHEMBL1133473, “Synthesis and antiviral activity of 4-benzyl pyridinone derivatives as potent and selective non-nucleoside human immunodeficiency virus type 1 reverse transcriptase inhibitors” (J Med Chem, 2000)
Values joined by “and” are separate entries in the source; they are usually repeats but may differ in a detail not shown here. Identical values can stand only once.

Legend:
[1] = tested on: Human immunodeficiency virus 1; assay: Selectivity index is the ratio of CC50 to IC50; format: functional
CEM-SS [2] = assay: Tested for cytotoxic concentration on HIV-I Lai wild type in CEM-SS cell line; format: functional; settings: Homo sapiens
Summary of the method: (§1)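 CEM-SS cells, uninfected, cultured 5 days with compound. Compounds were taken from a DMSO solution at 10^-2 M (10^-3 M or lower if insoluble), diluted 1:100 in medium, then serially diluted in medium.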

CEM-SS [3] = assay: Tested for inhibitory concentration on HIV-I Lai wild type in CEM-SS cell line; format: functional, cell-based; settings: Homo sapiens
Summary of the method: (§2)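 CEM-SS lymphocytic cells infected with 100 TCID50 of HIV-1 LAI, or of the nevirapine-resistant N119 strain carrying an RT codon 181 mutation. Virus adsorbed 30 min, unbound virus removed by two washes, then cells cultured 5 days with serial compound dilutions. Read-out: RT activity of particles released into the supernatant. IC50 from a computer median effect plot of dose-effect data.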

[4] = tested on: Human immunodeficiency virus 1; assay: Tested for cytotoxic concentration on HIV-I nevirapine resistant strain.; format: functional; summary of the method: as §1
[5] = tested on: Human immunodeficiency virus 1; assay: Inhibitory concentration against HIV-1 AZTres.; format: functional, organism-based
Summary of the method: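 AZT-resistant HIV-1 isolate A018 G910-6 tested in cell culture; virus production measured as RT activity of particles released into the culture supernatant.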

[6] = tested on: Human immunodeficiency virus 1; assay: Inhibitory concentration against HIV-1 IIIB strain; format: functional, organism-based
Summary of the method: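 MT4 cells infected with HIV-1 IIIB; antiviral effect read as protection from virus-induced cytopathogenicity by MTT. Compounds taken from DMSO stock, diluted in culture medium.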

[7] = (§3) Selectivity index is the ratio of CC50 to IC50 against HIV-1 nevirapine resistant strain; format: functional
[8] = tested on: Human immunodeficiency virus 1; assay: Inhibitory concentration against HIV-1 Bal/Mono; format: functional, organism-based
Summary of the method: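 Macrophage-tropic HIV-1 Bal in monocyte-derived macrophages kept serum-free in AIM V medium with 100 U/mL GM-CSF. Virus output measured as supernatant particle-associated RT activity.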

[9] = tested on: Human immunodeficiency virus 1; assay: Tested for inhibitory concentration on HIV-I nevirapine resistant strain.; format: functional, organism-based; summary of the method: as §2
[10] = target: Human immunodeficiency virus type 1 reverse transcriptase (Human immunodeficiency virus 1, UniProt Q72547); assay: Tested for inhibitory concentration on HIV-1 Reverse transcriptase in the presence of poly(c)-oligo-(dG)
Summary of the method: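 Recombinant HIV-1 RT purified from yeast, 20-50 nM. Reaction at 37 °C for 10 min in 50 mM Tris-HCl pH 8.0, 5 mM MgCl2, 4 mM DTT, 80 mM KCl, BSA, 0.48 A260 units/mL poly(C)-oligo(dG) (5:1), 2 µM dGTP plus [3H]dGTP. Stopped with cold 10% TCA plus 0.1 M pyrophosphate; precipitates filtered, scintillation counted. Compounds dissolved in DMSO.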

[11] = Cytotoxicity against PBMC cells infected with HIV-2 D 194; format: functional; settings: Human immunodeficiency virus 2, PBMC
MT4 [12] = assay: Cytotoxicity against MT-4 cells infected with HIV-1 AZTres; format: functional; settings: Homo sapiens
[13] = Inhibitory concentration against HIV-2 D 194; format: functional
Summary of the method: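 Cell-based antiviral assay against this HIV-2 isolate. Compounds were dissolved in DMSO as 10^-2 M stocks, or 10^-3 M or lower when insoluble, diluted 1% in culture medium, then serially diluted in medium. Virus production was read as reverse transcriptase activity of particles released into the culture supernatant. IC50 was taken from a median-effect plot of the dose-effect data.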

[14] = Cytotoxicity against Macrophages infected with HIV-1 Bal/Mono; format: functional; settings: Human immunodeficiency virus 1
[15] = Cytotoxicity against PBMC cells infected with HIV-1 IIIB strain; format: functional; settings: Human immunodeficiency virus 1, PBMC
MT4 [16] = assay: Cytotoxicity against MT-4 cells infected with HIV-1 IIIB strain; format: functional; settings: Homo sapiens
[17] = tested on: Human immunodeficiency virus 1; assay: as §3; format: functional

With `CCC(=O)Nc1c(Cc2cc(C)cc(C)c2)c(CC)c(C)[nH]c1=O` the SI [1] was over 2, the CC50 (CEM-SS [2]) was over 10 µM and the IC50 (CEM-SS [3]) was 4.6 µM.

`CCOCn1c(Cc2cc(C)cc(C)c2)c(CC)c(=O)[nH]c1=O` gave an SI [1] of 130000, a CC50 (CEM-SS [2]) of 207 µM and an IC50 (CEM-SS [3]) of 0.0016 µM.

For `CCc1c(C)nc(OC)c(NC(=O)C(C)(C)C)c1C(C)(O)c1cc(C)cc(C)c1` (configuration not stated), the CC50 (CEM-SS [2]) was over 10 µM and the IC50 (CEM-SS [3]) was over 10 µM.

`CCC(=O)Nc1c(O)ncc(C)c1Sc1cc(C)cc(C)c1` showed an SI [1] of over 2 and an IC50 (CEM-SS [3]) of 41.4 µM.

`CCc1cc(NC(=O)C(C)(C)C)c(OC)nc1C` showed a CC50 (CEM-SS [2]) of over 100 µM and an IC50 (CEM-SS [3]) of over 100 µM.

For `CCc1c(C)nc(OC)c(NC(=O)C(C)(C)C)c1Cc1cc(C)cc(C)c1`, the CC50 (CEM-SS [2]) was over 100 µM and the IC50 (CEM-SS [3]) was over 100 µM.

With `CCc1c(C)nc(O)c(N)c1Cc1cc(C)cc(C)c1` the CC50 [4] was over 10 µM, the IC50 [5] was 4.35 µM and the IC50 [6] was 0.31 µM. It also gave an IC50 ([6]; Human immunodeficiency virus 1) of 0.5 µM, an SI [7] of over 10 and an IC50 [8] of 0.13 µM. For the same compound, the IC50 [9] was 1 µM, the IC50 [10] was 0.1 µM and the SI [1] was over 588. For the same compound, the CC50 [11] was over 10 µM, the CC50 (CEM-SS [2]) was over 10 µM and the IC50 (CEM-SS [3]) was 0.017 µM. The CC50 (MT4 [12]) was over 10 µM, the IC50 [13] was over 10 µM and the CC50 [14] was over 10 µM. For the same compound, the CC50 [15] was over 10 µM and the CC50 (MT4 [16]) was over 10 µM.

`CCc1c(C)nc(O)c([N+](=O)[O-])c1Sc1cc(C)cc(C)c1` gave an IC50 [9] of 0.26 µM.

With `CCc1c(C)nc(O)c(NCc2cc(C)c(C)cc2OC)c1Cc1cc(C)cc(C)c1` the CC50 (CEM-SS [2]) was over 1 µM and the IC50 (CEM-SS [3]) was 1 µM.

With `CCc1c(C)nc(O)c(N)c1C(=O)c1cc(C)cc(C)c1` the CC50 [4] was over 10 µM, the IC50 [5] was 0.025 µM and the IC50 [6] was 0.085 µM and 0.02 µM. For the same compound, the IC50 [8] was 0.017 µM, the IC50 [9] was 1.3 µM and the IC50 [10] was 0.1 µM. For the same compound, the SI [1] was over 1666, the CC50 [11] was over 10 µM and the CC50 (CEM-SS [2]) was over 10 µM. The IC50 (CEM-SS [3]) was 0.006 µM, the CC50 (MT4 [12]) was over 10 µM and the IC50 [13] was over 10 µM. The CC50 [14] was over 10 µM, the SI [17] was over 7 and the CC50 [15] was over 10 µM. For the same compound, the CC50 (MT4 [16]) was over 10 µM.

`Cc1cc(C)cc(Sc2c(C)cnc(O)c2NC=O)c1` gave an SI [1] of over 15 and an IC50 (CEM-SS [3]) of 6.6 µM.

For `CCc1c(C)nc(OC)c(NC(=O)C(C)(C)C)c1C(OC(C)=O)c1cc(C)cc(C)c1` (configuration not stated), the SI [1] was over 1, the CC50 (CEM-SS [2]) was over 10 µM and the IC50 (CEM-SS [3]) was 10 µM.

With `CCc1c(C)nc(OC)c(NC(=O)C(C)(C)C)c1C(O)c1cc(C)cc(C)c1` (configuration not stated) the CC50 (CEM-SS [2]) was over 1 µM and the IC50 (CEM-SS [3]) was over 1 µM.

With `CC(C)=CCN1Cc2cc(Cl)cc3[nH]c(=S)n(c23)C[C@@H]1C` the CC50 [4] was over 10 µM and the IC50 [9] was over 10 µM.

Work on `CCc1c(C)nc(OC)c(NC(C)=O)c1C(C)(OC(C)=O)c1cc(C)cc(C)c1` (configuration not stated) yielded an SI [1] of over 4, a CC50 (CEM-SS [2]) of over 10 µM and an IC50 (CEM-SS [3]) of 2.5 µM.

`CCc1c(C)[nH]c(=O)c(NC(C)=O)c1Cc1cc(C)cc(C)c1` gave a CC50 [4] of over 10 µM, an IC50 [5] of 0.44 µM and an IC50 [8] of 0.2 µM. For the same compound, the IC50 [9] was over 10 µM, the SI [1] was over 100 and the CC50 [11] was over 10 µM. It also gave a CC50 (CEM-SS [2]) of over 10 µM, an IC50 (CEM-SS [3]) of 0.1 µM and a CC50 (MT4 [12]) of over 10 µM. For the same compound, the IC50 [13] was over 10 µM, the CC50 [14] was over 10 µM and the CC50 [15] was over 10 µM. The CC50 (MT4 [16]) was over 10 µM.

Compound `CCc1c(C)nc(O)c(NC(C)=O)c1Sc1cc(C)cc(C)c1` has an SI [1] of 1600 and an IC50 (CEM-SS [3]) of 0.05 µM.
